Results on 6 molecules are retold here after publication PMC7931646 (The Journal of Experimental Medicine, 2021).

≈ marks a conversion by molar mass, not a printed value. Like-named read-outs stand apart in the source and are kept apart here.

Series [1] deals with CSF Aβ42. Particulars: human, ref Ahn et al., 2020, cited from earlier work; for CSF Aβ42 levels lowered: MAD study.
The conditions of series [2]: ref Green et al., 2009; cited from earlier work.
Series [3] has as its system γ-secretase. Particulars: ref Green et al., 2009; cited from earlier work.
Series [4] has as its system plasma Aβ42. The conditions noted are these: human, 250 mg, SAD study; ref Yu et al., 2014; cited from earlier work.
Series [5] in a line: GLP 28-d IND-enabling safety/toxicology study of compound 1 in rats. Format: in vivo, rat. Particulars: data not shown.
Series [6] has as its system P-glycoprotein (MDR1). Briefly: MDR1-MDCK permeability. Type of series: in vitro ADME. The conditions noted are these: dog. The method in brief:
(§1)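 Transport across MDR1-MDCK cell monolayers. Apparent permeability was measured in the apical-to-basolateral direction (× 10−6 cm/s). Efflux ratio was calculated as Papp B-A / Papp A-B.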

A short description of series [7]: MDR1-MDCK permeability. Type of series: in vitro ADME. The conditions noted are these: dog. The method in brief: as §1
The nature of series [8]: Kinetic solubility in simulated intestinal fluids. Type of series: physicochemical. Particulars: for FaSSIF dissolved compound concentration: FaSSIF pH 6.5, UV/Vis absorbance; for FeSSIF dissolved compound concentration: FeSSIF pH 5.8, UV/Vis absorbance. An outline of the steps:
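Dissolved test compound concentration in FaSSIF or FeSSIF simulated intestinal fluids, determined by UV/Vis absorbance.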

In series [9] the target is CYP450 2C19 (Homo sapiens, UniProt P33261). Briefly: CYP450 inhibition, recombinant isoform. Type of series: in vitro ADME. An outline of the steps:
(§2)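 Recombinant human CYP450 isoforms were incubated with isoform-specific probe substrates; for CYP3A4 these were midazolam and testosterone. Inhibition was quantified by LC-MS/MS analysis of probe-substrate turnover.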

Series [10] relates to S. typhimurium strains TA1535, TA1537, TA98, TA100 and E. coli strain WP2 (uvrA). Briefly: GLP Salmonella–Escherichia coli/microsome plate incorporation. Particulars: S. typhimurium TA98 and TA100, only with Aroclor-induced rat liver S9; data not shown. Type of series: cell-based, Salmonella typhimurium. The method in brief:
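GLP plate-incorporation mutagenicity test using S. typhimurium TA1535, TA1537, TA98 and TA100 and E. coli WP2 (uvrA). Each strain was run with and without a metabolic activation mix of Aroclor 1254–induced rat liver microsomes (S9). Read-out is revertant bacterial growth.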

The nature of series [11]: Plasma protein binding, equilibrium dialysis. Particulars: human. Type of series: in vitro ADME. The method in brief: (§3)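 Equilibrium dialysis of test compound in human, rat or mouse plasma against buffer across a semipermeable membrane. Compound concentrations in both compartments were measured by LC/MS, and percent bound was derived from them.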
Series [12] can be described thus: Liver microsomal stability, rat. Format: in vitro ADME. The conditions noted are these: liver microsomes. The method in brief: (§4)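 Test compound at 1 µM was incubated for 30 min with liver microsomes at 1 mg/ml (human, rat or mouse). Result is percent of parent compound remaining.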
(Liver microsomes are vesicles of endoplasmic reticulum, rich in cytochrome P450 enzymes.)

Series [13] can be described thus: Plasma protein binding, equilibrium dialysis. The conditions noted are these: mouse. Type of series: in vitro ADME. An outline of the steps: as §3
(In general: In equilibrium dialysis free small molecules cross a membrane that holds back macromolecules.)

A short description of series [14]: GLP 28-d IND-enabling safety/toxicology study of compound 1 in NHPs. Particulars: data not shown. Format: in vivo, NHP.
In series [15] the test system is S. typhimurium bacterial strains TA98, TA100, TA1535, TA1537. Briefly: Non-GLP screening. Format: cell-based, Salmonella typhimurium. The conditions noted are these: 5–100 µM, with and without Aroclor-induced rat liver S9. The method in brief: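 Non-GLP mini-Ames screen using S. typhimurium TA98, TA100, TA1535 and TA1537, with and without Aroclor-induced rat liver S9. Test article was applied at 5–100 µM. Read-out was bacterial growth from reversion of the histidine mutation.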

Series [16] has as its target CYP450 2C9 (Homo sapiens, UniProt P11712). Briefly: CYP450 inhibition, recombinant isoform. Format: in vitro ADME.
For series [17], the target named is T1, CYP450 1A2 (Homo sapiens, UniProt P05177).
T1 sequence (P05177 1-516): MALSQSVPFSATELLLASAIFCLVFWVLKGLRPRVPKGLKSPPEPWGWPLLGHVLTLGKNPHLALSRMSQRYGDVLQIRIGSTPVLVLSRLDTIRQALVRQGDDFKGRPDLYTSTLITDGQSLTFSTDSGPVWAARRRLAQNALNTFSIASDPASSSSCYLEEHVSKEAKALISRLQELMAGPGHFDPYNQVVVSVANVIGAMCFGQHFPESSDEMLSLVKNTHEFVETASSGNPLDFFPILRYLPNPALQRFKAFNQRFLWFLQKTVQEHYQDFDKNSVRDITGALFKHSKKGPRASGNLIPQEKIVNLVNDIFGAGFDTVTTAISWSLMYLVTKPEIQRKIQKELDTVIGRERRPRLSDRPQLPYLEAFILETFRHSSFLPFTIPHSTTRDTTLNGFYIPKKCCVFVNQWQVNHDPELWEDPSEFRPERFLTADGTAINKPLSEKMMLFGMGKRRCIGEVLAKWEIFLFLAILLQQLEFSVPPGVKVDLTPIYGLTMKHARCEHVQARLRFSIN
Briefly: CYP450 inhibition, recombinant isoform. Format: in vitro ADME. The method in brief: as §2

The target in series [18] is CYP450 2D6 (Homo sapiens, UniProt P10635). Briefly: CYP450 inhibition, recombinant isoform. Format: in vitro ADME. An outline of the steps: as §2
A short description of series [19]: Liver microsomal stability, mouse. Format: in vitro ADME. Particulars: liver microsomes. The method in brief: as §4
Series [20] is described as follows: Plasma protein binding, equilibrium dialysis. Format: in vitro ADME. The conditions noted are these: rat. An outline of the steps: as §3
For series [21], the target named is CYP450 3A4 (Homo sapiens, UniProt P08684). Briefly: CYP450 inhibition, recombinant isoform. Type of series: in vitro ADME. An outline of the steps:
as §2

Series [22] deals with hERG channel (Homo sapiens, UniProt Q12809). Briefly: Patch-Xpress patch-clamp hERG assay in HEK-293 cells. Type of series: cell-based. On the technique in general: Patch clamp records ionic current or voltage across a cell membrane.
Series [23] is described as follows: Liver microsomal stability, human. Format: in vitro ADME. The conditions noted are these: liver microsomes. An outline of the steps:
as §4

Series [24] is described as follows: Kinetic aqueous solubility, PBS pH 7.4. Type of series: physicochemical. The conditions noted are these: PBS buffer, pH 7.4, aqueous buffer, kinetic from dmso stock. The method in brief: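 Kinetic solubility in PBS at pH 7.4, read by UV/Vis absorbance and reported in micromolar.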
In series [25] the test system is CSF Aβ42 and Aβ40. Particulars: human, 200 mg, ref Soares et al., 2016, cited from earlier work.
Setting [26] is: CYP450 IC50 3A4 (m), probe substrate midazolam.

Chain of hERG channel (Q12809 whole entry): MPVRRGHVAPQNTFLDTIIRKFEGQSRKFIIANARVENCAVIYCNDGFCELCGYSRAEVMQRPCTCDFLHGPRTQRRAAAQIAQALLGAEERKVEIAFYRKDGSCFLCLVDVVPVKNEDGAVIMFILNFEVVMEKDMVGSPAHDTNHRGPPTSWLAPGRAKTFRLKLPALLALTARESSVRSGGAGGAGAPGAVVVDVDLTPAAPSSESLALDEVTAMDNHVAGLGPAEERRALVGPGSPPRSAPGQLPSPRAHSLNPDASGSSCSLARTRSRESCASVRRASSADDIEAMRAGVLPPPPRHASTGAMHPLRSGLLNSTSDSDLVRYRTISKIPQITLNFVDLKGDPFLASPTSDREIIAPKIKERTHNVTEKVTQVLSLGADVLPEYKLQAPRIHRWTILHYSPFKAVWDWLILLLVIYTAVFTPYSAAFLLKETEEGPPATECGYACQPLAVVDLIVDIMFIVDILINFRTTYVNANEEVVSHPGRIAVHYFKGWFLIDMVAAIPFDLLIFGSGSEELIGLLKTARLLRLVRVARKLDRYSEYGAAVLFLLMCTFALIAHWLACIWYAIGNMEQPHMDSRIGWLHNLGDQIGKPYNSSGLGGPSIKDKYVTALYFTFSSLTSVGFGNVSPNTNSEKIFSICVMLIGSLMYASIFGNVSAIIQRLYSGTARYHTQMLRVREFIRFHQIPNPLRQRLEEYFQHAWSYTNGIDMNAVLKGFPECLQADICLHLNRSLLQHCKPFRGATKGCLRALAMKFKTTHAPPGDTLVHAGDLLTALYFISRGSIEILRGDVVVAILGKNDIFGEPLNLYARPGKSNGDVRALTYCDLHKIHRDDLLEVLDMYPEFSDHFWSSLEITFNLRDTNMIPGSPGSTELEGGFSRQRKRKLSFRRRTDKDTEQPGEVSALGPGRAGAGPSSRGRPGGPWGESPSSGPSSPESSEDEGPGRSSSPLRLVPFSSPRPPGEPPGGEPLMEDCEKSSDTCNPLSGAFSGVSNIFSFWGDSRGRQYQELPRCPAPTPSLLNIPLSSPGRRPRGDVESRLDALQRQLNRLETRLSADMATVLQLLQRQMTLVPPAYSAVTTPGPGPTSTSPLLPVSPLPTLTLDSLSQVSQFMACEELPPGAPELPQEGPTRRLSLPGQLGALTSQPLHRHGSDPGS
Chain of CYP450 2C9 (P11712 whole entry, canonical isoform): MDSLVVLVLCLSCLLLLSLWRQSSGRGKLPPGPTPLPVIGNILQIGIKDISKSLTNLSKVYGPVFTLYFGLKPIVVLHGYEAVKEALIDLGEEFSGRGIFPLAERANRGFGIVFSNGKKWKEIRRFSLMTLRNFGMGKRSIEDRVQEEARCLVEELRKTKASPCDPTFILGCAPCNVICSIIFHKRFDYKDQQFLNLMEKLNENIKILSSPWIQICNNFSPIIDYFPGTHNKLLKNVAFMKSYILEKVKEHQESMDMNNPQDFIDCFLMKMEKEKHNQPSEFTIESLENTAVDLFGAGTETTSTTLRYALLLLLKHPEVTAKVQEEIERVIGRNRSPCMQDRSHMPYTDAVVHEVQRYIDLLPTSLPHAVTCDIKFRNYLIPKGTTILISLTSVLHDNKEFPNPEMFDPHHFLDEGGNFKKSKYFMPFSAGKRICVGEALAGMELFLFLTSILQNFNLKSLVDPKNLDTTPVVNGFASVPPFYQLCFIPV
Chain of CYP450 3A4 (P08684 whole entry, canonical isoform): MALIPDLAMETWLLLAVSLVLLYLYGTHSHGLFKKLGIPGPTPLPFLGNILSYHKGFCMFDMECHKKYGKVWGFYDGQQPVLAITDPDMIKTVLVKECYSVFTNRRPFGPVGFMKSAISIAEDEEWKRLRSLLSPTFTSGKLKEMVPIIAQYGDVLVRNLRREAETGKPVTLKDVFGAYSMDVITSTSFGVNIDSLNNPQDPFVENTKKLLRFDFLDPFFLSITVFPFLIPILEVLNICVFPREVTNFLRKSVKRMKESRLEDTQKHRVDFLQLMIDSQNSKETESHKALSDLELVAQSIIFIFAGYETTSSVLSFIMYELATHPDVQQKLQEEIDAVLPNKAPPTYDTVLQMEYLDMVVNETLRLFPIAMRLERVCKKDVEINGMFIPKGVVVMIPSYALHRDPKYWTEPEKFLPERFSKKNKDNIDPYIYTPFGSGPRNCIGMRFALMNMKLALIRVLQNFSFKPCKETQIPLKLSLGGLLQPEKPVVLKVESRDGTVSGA
Chain of CYP450 2C19 (P33261 whole entry, canonical isoform): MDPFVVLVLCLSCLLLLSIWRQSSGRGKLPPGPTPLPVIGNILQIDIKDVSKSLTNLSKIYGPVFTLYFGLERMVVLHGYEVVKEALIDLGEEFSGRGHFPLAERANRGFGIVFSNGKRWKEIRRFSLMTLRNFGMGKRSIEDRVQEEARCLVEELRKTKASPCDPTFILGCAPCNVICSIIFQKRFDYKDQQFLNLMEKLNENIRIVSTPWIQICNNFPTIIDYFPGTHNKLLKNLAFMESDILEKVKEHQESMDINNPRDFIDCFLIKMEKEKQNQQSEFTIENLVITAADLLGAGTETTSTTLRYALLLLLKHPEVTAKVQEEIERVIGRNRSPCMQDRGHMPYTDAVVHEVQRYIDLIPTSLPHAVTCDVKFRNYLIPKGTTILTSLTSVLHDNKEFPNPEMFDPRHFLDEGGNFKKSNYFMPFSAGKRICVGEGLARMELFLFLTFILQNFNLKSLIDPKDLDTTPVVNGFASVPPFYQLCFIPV
Chain of CYP450 2D6 (P10635 whole entry, canonical isoform): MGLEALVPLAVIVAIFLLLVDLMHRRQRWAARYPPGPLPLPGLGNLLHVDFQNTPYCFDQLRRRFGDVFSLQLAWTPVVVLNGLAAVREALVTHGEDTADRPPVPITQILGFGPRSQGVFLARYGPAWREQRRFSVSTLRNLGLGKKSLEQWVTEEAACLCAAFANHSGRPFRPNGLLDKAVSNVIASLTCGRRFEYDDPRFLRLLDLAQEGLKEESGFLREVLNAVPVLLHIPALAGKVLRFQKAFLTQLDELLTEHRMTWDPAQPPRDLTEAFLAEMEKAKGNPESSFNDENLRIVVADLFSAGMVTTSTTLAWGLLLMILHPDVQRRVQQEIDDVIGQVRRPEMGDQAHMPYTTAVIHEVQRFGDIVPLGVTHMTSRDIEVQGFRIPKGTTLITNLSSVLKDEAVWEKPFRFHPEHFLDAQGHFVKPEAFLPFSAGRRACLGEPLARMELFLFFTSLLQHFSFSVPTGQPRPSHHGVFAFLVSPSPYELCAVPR

In the case of `Cc1cn(-c2ccc3n(c2=O)CCN([C@@H](C)[C@@H]2CC[C@H](c4cc(F)c(Cl)cc4C(F)(F)F)O2)C3=O)cn1` [PF-06648671], the entries for the “CSF Aβ42 levels lowered” value in series [1] (100 mg), in series [1] (200 mg) and in series [1] (360 mg) were 44%, 59% and 65%, respectively. Further, in series [1] (up to 360 mg qd for 14 d), the safety profile entry was “good safety profile”.

For the molecule `C[C@@H](C(=O)O)c1ccc(-c2ccccc2)c(F)c1` [R-flurbiprofen], in [2], the “efficacy in phase 3 human trials” value is recorded as “did not show efficacy”. In series [3], the “in vitro GSM activity” value is given as “weak”.

Turning to `COc1nc(/C=C/c2nc3n(n2)CCC[C@H]3c2ccccc2C(F)(F)F)ccc1-n1cnc(C)c1` [E2212], in series [4], the “maximal lowering of plasma Aβ42 levels (AUC0–24 h)” value is listed as 44.1%.

A word on the efflux ratio: it is a quotient of directional permeabilities that is used to spot active efflux. The term Papp A→B denotes the apparent permeability from the apical to the basolateral side of a cell layer. In general, IC50 refers to the concentration that inhibits the measured activity by half. Usually fraction unbound stands for free concentration divided by total concentration. Low readings indicate little free substance, high ones much free substance. As usually defined, the amount remaining is what is left of the initial amount, in per cent. Read a high amount remaining as greater stability. For orientation: kinetic solubility means the concentration staying in solution when a stock, usually in DMSO, is diluted into the medium. Take `COc1nc(-c2cc(C)c(N[C@@H](C)c3ccc(F)cc3)nn2)ccc1-n1cnc(C)c1` [Compound 1, (S)-N-(1-(4-fluorophenyl)ethyl)-6-(6-methoxy-5-(4-methyl-1H-imidazol-1-yl)pyridin-2-yl)-4-methylpyridazin-3-amine]: the “finding in GLP 28-d IND-enabling study in rat” value in series [5] is listed as “potentially mutagenic metabolite(s)”. In [6], the efflux ratio was 0.9. Moreover, the Papp A→B in series [7] is 37.2 ×10⁻⁶ cm/s. In addition, the “FaSSIF dissolved compound concentration” value in series [8] is listed as >100/ >100. For the same molecule, the “FeSSIF dissolved compound concentration” value in [8] is >100/ >100. Besides, the 50% inhibitory concentration (IC50) in series [9] came to 6.9 µM; in [16] it was 1.3 µM; in series [17] it was 37 µM; in series [18] it was 4.7 µM; in series [21], 8.9 µM; in series [21] (setting [26]) it was 14 µM. Further, in series [22], the IC50 was found to be 6.2 µM. In addition, the Ames assay results in series [10] is recorded as “highly variable”. For the same molecule, the fraction unbound in series [11] was 0.004; in series [13], 0.002; in [20], 0.001. For the same molecule, the amount remaining at 0.5 h, 1 µM in series [12] amounted to 84%; in [19] it was 76%; in [23] it was 78%. For the same molecule, in [14], the “finding in GLP 28-d IND-enabling study in NHPs” value is given as “evidence of corrected QT interval prolongation”. In addition, in [15], the Ames entry is given as “Positive”. Moreover, the kinetic solubility in series [24] was 6.6 µM (≈ 2.76 µg/mL).

On to `CNc1nc(Nc2ccc(-n3cnc(C)n3)c(OC)c2)nc2c1CC[C@H]2c1ccc(F)cc1` [BMS-932481], for which, in series [25] (2-wk MAD study), the “maximal lowering of CSF Aβ40 levels” value was 74% and the “maximal lowering of CSF Aβ42 levels” value is given as 77%. Also, the “stage 3 elevations in alanine amino transferase” value in series [25] is on record as “two of six subjects”.

A word on the IC20: it is the concentration at which the effect reaches the 20% level. Consider `COc1nc(-c2cc(C)c(N[C@@H](C)c3c(F)cc(F)cc3F)nn2)ccc1-n1cnc(C)c1` [Compound 3, (S)-6-(6-methoxy-5-(4-methyl-1H-imidazol-1-yl)pyridin-2-yl)-4-methyl-N-(1-(2,4,6-trifluorophenyl)ethyl)pyridazin-3-amine], for which the efflux ratio in [6] turned out to be 1.1. Moreover, the Papp A→B in series [7] stood at 30.2 ×10⁻⁶ cm/s. The “FaSSIF dissolved compound concentration” value in series [8] is on record as 79. Further, the “FeSSIF dissolved compound concentration” value in series [8] is reported as 82. For the same molecule, the IC50 in series [9] came out at 13 µM; in series [16], 1.3 µM; in [17], 3.6 µM; in series [18], 20 µM; in [21] it was 17 µM; in [21] (setting [26]), 19 µM. This molecule also showed an IC50 in series [22] of 3.1 µM. Besides, the fraction unbound in [11], in series [13] and in series [20] was 0.003 throughout. The share remaining at 0.5 h, 1 µM in [12], in [19] and in series [23] was 100% each time. Further, in series [15], the Ames result is given as “Negative”. For the same molecule, the “CYP450 2C9 IC50 relative to Aβ42 IC50” value in [16] is given as “over 200 fold”. For the same molecule, the “safety margin between Aβ42 IC50 and hERG IC20” value in series [22] was greater than 100 fold. The molecule further yielded an IC20 in series [22] (human, HEK-293 cells expressing hERG) of 1 µM. For the same molecule, the kinetic solubility in series [24] is less than 1.3 µM.
